Experimental data reported in the M2OR odorant receptor database.
Substitutions are numbered along the chain they refer to.

Legend:
Details in all cases: stereoisomer not certain
[1] = target: T1, OR1F12P (Homo sapiens) (UniProt Q8NHA8)
T1 sequence (whole entry): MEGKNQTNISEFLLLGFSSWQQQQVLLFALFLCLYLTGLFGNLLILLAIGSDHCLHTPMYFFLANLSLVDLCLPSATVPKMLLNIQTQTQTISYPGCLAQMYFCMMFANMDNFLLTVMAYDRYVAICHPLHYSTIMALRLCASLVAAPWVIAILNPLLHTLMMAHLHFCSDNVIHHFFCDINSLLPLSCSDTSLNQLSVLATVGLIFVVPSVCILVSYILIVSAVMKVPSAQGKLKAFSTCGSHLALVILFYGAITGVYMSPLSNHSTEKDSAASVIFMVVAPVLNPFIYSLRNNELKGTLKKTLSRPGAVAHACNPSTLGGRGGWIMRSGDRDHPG
Procedure, shortened: (§1)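 Assay methods differ from source to source, frequently being transient luciferase assays in mammalian cell lines. For each receptor–molecule pair, the label responsive (active) applies when the original authors judged the measured signal statistically different from baseline, and non-responsive (inactive) applies otherwise.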

[2] = system: T2, OR1F1
T2 sequence (whole entry): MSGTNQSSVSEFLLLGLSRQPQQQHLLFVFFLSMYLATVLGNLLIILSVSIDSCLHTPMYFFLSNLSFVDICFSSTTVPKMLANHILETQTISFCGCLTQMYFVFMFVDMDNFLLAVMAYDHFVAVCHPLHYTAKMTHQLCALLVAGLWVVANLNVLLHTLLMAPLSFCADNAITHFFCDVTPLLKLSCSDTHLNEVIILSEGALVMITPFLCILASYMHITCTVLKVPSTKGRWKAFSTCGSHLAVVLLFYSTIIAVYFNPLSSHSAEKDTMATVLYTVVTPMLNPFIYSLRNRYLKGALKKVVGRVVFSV
Procedure, shortened: as §1

[3] = target: T3, OR1G1 (Homo sapiens) (UniProt P47890)
T3 sequence (whole entry): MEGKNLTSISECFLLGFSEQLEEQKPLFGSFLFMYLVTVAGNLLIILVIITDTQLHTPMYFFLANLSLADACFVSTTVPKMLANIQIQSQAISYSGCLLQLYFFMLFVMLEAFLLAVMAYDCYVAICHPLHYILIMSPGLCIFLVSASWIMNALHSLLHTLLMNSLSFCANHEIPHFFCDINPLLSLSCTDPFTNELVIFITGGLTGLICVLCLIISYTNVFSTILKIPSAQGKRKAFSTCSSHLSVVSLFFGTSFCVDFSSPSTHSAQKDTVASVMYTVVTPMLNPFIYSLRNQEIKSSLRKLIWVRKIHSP
Procedure, shortened: as §1

[4] = target: T4, OR1I1 (Homo sapiens) (UniProt O60431)
T4 sequence (whole entry): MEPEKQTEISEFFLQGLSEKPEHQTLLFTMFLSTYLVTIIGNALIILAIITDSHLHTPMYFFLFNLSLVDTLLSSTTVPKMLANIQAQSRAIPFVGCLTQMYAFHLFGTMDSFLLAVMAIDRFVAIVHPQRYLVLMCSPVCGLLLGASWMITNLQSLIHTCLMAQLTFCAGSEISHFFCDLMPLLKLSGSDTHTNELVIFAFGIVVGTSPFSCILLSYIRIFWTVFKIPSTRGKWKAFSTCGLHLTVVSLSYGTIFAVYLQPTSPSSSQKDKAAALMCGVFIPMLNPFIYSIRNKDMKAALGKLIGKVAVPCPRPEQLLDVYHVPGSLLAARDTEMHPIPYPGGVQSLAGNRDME
Procedure, shortened: as §1

[5] = target: T5, OR1J1 (Homo sapiens) (UniProt Q8NGS3)
T5 sequence (whole entry): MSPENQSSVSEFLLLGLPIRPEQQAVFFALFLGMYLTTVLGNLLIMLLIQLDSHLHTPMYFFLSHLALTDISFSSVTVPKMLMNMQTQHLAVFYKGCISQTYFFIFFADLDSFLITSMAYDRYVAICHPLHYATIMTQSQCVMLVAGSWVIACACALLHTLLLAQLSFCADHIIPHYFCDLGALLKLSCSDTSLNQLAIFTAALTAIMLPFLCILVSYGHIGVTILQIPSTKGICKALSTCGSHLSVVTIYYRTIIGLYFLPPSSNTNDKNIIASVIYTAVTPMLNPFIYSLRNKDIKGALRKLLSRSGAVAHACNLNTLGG
Procedure, shortened: as §1

[6] = target: T6, OR1J2 (Homo sapiens) (UniProt Q8NGS2)
T6 sequence (whole entry): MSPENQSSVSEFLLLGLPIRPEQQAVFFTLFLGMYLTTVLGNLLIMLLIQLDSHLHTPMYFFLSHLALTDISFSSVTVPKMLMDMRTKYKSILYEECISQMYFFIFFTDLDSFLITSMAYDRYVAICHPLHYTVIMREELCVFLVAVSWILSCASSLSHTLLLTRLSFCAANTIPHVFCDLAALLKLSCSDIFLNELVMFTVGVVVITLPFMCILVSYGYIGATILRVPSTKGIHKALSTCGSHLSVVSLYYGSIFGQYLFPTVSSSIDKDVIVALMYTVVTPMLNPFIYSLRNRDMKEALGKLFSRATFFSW
Procedure, shortened: as §1

[7] = target: T7, OR1J4 (Homo sapiens) (UniProt Q8NGS1)
T7 sequence (whole entry): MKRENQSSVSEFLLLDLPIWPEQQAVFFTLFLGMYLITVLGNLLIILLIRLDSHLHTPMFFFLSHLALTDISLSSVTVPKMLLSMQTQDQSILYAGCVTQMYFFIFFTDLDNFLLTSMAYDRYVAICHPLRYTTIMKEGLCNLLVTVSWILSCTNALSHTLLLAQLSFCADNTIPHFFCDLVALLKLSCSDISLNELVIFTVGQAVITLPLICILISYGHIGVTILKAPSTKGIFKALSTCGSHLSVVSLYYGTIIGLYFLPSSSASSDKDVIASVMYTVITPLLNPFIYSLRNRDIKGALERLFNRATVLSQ
Procedure, shortened: as §1

[8] = target: T8, OR1K1 (Homo sapiens) (UniProt Q8NGR3)
T8 sequence (whole entry): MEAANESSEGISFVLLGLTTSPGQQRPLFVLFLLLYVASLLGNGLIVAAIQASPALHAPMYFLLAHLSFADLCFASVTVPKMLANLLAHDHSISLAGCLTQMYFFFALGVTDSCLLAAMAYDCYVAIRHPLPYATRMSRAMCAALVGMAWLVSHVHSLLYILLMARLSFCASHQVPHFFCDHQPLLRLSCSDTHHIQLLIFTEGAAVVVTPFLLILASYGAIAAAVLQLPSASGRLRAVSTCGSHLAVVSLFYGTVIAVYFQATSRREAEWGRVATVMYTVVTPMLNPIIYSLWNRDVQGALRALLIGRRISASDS
Procedure, shortened: as §1

[9] = system: T9, OR1L1
T9 sequence (whole entry): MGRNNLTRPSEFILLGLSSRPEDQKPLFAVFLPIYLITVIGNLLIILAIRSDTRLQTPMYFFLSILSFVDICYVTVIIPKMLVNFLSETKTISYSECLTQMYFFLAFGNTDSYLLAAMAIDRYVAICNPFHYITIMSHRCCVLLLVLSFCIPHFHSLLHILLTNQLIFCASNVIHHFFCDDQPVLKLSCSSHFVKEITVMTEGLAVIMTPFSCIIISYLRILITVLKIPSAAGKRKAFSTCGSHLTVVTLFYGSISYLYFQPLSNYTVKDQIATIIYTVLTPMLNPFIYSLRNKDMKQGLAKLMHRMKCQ
Procedure, shortened: as §1

[10] = target: T10, OR1L3 (Homo sapiens) (UniProt Q8NH93)
T10 sequence (whole entry): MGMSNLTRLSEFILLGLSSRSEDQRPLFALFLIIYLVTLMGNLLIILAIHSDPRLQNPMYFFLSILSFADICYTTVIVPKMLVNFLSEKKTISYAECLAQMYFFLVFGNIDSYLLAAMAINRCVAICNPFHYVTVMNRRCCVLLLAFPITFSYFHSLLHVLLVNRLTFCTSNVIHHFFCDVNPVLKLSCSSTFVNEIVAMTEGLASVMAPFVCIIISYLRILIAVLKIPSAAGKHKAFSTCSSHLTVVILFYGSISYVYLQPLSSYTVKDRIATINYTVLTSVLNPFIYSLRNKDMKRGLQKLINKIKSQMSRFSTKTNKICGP
Procedure, shortened: as §1

[11] = target: T11, OR1L4 (Homo sapiens) (UniProt Q8NGR5)
T11 sequence (whole entry): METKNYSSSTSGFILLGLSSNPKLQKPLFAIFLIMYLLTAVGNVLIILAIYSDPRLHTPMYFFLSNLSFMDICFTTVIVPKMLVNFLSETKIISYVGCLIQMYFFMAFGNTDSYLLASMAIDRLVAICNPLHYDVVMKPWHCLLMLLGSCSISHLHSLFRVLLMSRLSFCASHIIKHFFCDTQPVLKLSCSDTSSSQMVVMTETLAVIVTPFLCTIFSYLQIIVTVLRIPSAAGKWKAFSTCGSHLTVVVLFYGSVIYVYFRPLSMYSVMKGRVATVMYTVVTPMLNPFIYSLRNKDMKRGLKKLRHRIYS
Procedure, shortened: as §1

[12] = system: T12, OR1L4
T12 sequence (whole entry): T11 sequence (whole entry) with G234R
Procedure, shortened: as §1

[13] = system: T13, OR1L6
T13 sequence (whole entry): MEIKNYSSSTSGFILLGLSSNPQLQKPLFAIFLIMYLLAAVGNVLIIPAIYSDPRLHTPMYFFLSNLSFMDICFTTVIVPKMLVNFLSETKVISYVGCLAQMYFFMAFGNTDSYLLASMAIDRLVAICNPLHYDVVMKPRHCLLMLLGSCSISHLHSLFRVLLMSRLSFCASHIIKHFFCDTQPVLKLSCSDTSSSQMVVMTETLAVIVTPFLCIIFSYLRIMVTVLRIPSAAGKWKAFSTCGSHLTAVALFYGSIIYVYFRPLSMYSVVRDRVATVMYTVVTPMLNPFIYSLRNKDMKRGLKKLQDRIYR
Procedure, shortened: as §1

[14] = target: T14, OR1L8 (Homo sapiens) (UniProt Q8NGR8)
T14 sequence (whole entry): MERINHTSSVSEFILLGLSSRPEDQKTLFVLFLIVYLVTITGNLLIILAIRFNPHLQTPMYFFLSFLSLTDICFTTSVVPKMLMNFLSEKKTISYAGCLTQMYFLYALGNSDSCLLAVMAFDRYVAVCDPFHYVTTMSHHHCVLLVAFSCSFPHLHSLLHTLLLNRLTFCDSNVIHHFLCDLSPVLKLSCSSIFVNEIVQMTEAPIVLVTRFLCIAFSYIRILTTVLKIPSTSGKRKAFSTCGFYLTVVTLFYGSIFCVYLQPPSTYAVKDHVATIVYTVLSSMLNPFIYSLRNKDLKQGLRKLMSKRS
Procedure, shortened: as §1

[15] = system: T15, OR1L8 T27P R211P
T15 sequence (whole entry): T14 sequence (whole entry) with T27P, R211P
Procedure, shortened: as §1

[16] = target: T16, OR1M1 (Homo sapiens) (UniProt Q8NGA1)
T16 sequence (whole entry): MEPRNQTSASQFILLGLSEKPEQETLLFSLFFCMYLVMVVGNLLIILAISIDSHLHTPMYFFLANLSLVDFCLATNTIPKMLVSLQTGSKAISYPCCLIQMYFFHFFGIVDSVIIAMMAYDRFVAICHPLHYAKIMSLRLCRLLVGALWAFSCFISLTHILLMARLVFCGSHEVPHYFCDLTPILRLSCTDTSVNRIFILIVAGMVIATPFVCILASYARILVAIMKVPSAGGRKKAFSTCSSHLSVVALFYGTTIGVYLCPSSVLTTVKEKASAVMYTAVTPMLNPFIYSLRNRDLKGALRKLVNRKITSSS
Procedure, shortened: as §1

[17] = target: T17, OR1N1 (Homo sapiens) (UniProt Q8NGS0)
T17 sequence (whole entry): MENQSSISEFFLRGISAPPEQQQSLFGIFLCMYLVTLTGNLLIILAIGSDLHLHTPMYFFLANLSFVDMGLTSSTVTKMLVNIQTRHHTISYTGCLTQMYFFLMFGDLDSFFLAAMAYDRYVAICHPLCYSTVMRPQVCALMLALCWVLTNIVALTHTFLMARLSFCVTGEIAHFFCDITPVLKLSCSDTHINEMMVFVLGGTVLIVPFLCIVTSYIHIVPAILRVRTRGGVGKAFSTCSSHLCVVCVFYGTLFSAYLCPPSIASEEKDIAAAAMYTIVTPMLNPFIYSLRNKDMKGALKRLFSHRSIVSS
Procedure, shortened: as §1

[18] = system: T18, OR1N2 W37R
T18 sequence (whole entry): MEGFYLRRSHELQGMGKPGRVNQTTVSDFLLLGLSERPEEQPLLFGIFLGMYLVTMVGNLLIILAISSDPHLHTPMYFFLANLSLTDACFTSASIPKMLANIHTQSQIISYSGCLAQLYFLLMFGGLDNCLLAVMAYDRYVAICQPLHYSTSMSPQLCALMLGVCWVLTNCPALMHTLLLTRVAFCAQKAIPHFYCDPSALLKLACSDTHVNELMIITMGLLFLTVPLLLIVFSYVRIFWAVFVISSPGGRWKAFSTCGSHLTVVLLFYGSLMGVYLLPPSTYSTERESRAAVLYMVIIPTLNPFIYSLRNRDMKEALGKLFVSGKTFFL
Procedure, shortened: as §1

Measured: odorant receptor agonist call

CC1=C(O)C(=O)OC1C (stereo not drawn)
inactive: all assays above
